Assay results reported in ChEMBL document CHEMBL4715933, “Identification of Potent Reverse Indazole Inhibitors for HPK1” (ACS Med Chem Lett, 2021).

Columns and labels:
Homo sapiens [1] = species on record: Homo sapiens; assay: Selectivity ratio of IC50 for JAK1 (unknown origin) by ATP competitive binding assay to IC50 for N-terminal GST-tagged human recombinant HPK1 (1 to 346 residues ) expressed in baculovirus-infected Sf9 cells by HTRF lanthascreen binding assay
Outline: (§1)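 Ratio of off-target kinase IC50 (JAK1, JAK2 or CDK2) to HPK1 IC50. The off-target kinase assays were run at ATP approximately equal to Km(ATP). HPK1 IC50 came from the tracer-displacement assay with tracer at approximately Kd(tracer).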

Homo sapiens [2] = species on record: Homo sapiens; assay: Selectivity ratio of IC50 for JAK2 (unknown origin) by ATP competitive binding assay to IC50 for N-terminal GST-tagged human recombinant HPK1 (1 to 346 residues ) expressed in baculovirus-infected Sf9 cells by HTRF lanthascreen binding assay; outline: as §1
[3] = biological target: T1, Mitogen-activated protein kinase kinase kinase kinase 1 (Homo sapiens, UniProt Q92918); assay: Displacement of Tracer 222 from N-terminal GST-tagged human recombinant HPK1 (1 to 346 residues ) expressed in baculovirus-infected Sf9 cells incubated for 1 hr by HTRF lanthascreen binding assay
Outline: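 Binding (tracer-displacement) format run with tracer at a concentration approximately equal to its Kd; IC50 derived from displacement.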
Target sequence in this assay (Q92918 whole entry, the tested form may be a part): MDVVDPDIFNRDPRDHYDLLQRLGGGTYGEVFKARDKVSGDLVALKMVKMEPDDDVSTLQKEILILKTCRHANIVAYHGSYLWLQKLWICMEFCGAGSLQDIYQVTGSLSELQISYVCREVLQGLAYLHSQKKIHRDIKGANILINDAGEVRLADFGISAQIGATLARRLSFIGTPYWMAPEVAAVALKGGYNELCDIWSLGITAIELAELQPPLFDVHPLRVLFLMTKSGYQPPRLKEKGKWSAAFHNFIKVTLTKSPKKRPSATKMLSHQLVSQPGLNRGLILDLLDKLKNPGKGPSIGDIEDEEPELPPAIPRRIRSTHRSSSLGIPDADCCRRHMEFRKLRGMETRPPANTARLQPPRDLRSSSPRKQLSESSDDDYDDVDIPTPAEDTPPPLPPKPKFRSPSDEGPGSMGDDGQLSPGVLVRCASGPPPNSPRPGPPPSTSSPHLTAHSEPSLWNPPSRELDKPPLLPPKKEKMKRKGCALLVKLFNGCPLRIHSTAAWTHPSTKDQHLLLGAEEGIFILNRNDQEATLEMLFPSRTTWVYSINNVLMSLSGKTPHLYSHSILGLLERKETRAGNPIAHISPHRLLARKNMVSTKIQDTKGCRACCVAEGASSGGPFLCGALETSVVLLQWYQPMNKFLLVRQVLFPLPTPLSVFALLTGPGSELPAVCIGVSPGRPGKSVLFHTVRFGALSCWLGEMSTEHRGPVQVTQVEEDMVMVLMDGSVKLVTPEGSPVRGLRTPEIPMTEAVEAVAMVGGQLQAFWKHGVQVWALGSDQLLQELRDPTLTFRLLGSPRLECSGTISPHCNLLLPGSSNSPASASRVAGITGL

Homo sapiens [4] = species on record: Homo sapiens; assay: Selectivity ratio of IC50 for CDK2 (unknown origin) by ATP competitive binding assay to IC50 for N-terminal GST-tagged human recombinant HPK1 (1 to 346 residues ) expressed in baculovirus-infected Sf9 cells by HTRF lanthascreen binding assay; outline: as §1
[5] = Oral bioavailability in Wistar Han rat at 0.5 mg/kg; format: ADME, organism-based; conditions: in vivo
Outline: (§2)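 Male Wistar Han rats given 0.5 mg/kg intravenously and 0.5 mg/kg orally, both as solutions in DMSO/PEG400/H2O. Plasma clearance, volume of distribution, half-life and oral bioavailability determined. Unbound parameters correct for plasma protein binding.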

[6] = Unbound clearance in Wistar Han rat at 0.5 mg/kg, iv or 0.5 mg/kg, po; format: ADME, organism-based; conditions: in vivo; outline: as §2
[7] = Volume of distribution in Wistar Han rat at 0.5 mg/kg, iv or 0.5 mg/kg, po; format: ADME, organism-based; conditions: in vivo; outline: as §2
[8] = Apparent permeability of compound in dog MDCKII cells; format: ADME, cell-based, Canis lupus familiaris, MDCK-II; conditions: MDCK
[9] = biological target: T1, Mitogen-activated protein kinase kinase kinase kinase 1; assay: Inhibition of HPK1 in human PBMC assessed as unbound concentration required for inhibition of SLP76 phosphorylation by ELISA corrected to binding to 10% FBS
Outline: (§3)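 Target-engagement assay in human peripheral blood mononuclear cells with ELISA readout of SLP76 phosphorylation. Total-cell IC50 reported. Unbound IC50 obtained by correcting for compound binding to the 10% FBS present in the assay medium.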
Target sequence in this assay (Q92918 whole entry, looked up, the tested form may be a part): as the sequence (Q92918 whole entry, the tested form may be a part) above

[10] = Total Plasma clearance in Wistar Han rat at 0.5 mg/kg, iv or 0.5 mg/kg, po; format: ADME, organism-based; outline: as §2
[11] = biological target: T1, Mitogen-activated protein kinase kinase kinase kinase 1; assay: Inhibition of HPK1 in human PBMC assessed as inhibition of SLP76 phosphorylation by ELISA; outline: as §3
Target sequence in this assay (Q92918 whole entry, the tested form may be a part): as above

[12] = Half life in Wistar Han rat at 0.5 mg/kg, iv or 0.5 mg/kg, po; format: ADME, organism-based; conditions: in vivo; outline: as §2
[13] = Unbound volume of distribution in Wistar Han rat at 0.5 mg/kg, iv or 0.5 mg/kg, po; format: ADME, organism-based; conditions: in vivo; outline: as §2
[14] = Mean residence time in Wistar Han rat at 0.1 mg/kg, iv; format: ADME, organism-based; conditions: in vivo
Outline: (§4)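 Male Wistar Han rats dosed intravenously at 0.1 mg/kg, given as a solution in DMSO/PEG400/H2O. Plasma PK parameters derived: total plasma clearance, volume of distribution, mean residence time and half-life. Unbound clearance accounts for plasma protein binding.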

[15] = Total Plasma clearance in Wistar Han rat at 0.1 mg/kg, iv; format: ADME, organism-based; outline: as §4
[16] = Volume of distribution in Wistar Han rat at 0.1 mg/kg, iv; format: ADME, organism-based; conditions: in vivo; outline: as §4
[17] = Half life in Wistar Han rat at 0.1 mg/kg, iv; format: ADME, organism-based; conditions: in vivo; outline: as §4
[18] = Unbound clearance in Wistar Han rat at 0.1 mg/kg, iv; format: ADME, organism-based; conditions: in vivo; outline: as §4
[19] = Mean residence time in Wistar Han rat at 2 mg/kg, iv; format: ADME, organism-based; conditions: in vivo
Outline: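 Male Wistar Han rats received a single intravenous dose of 2 mg/kg, formulated as a solution in 30% captisol/70% water. Mean residence time derived from plasma concentration–time data.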

Structure (SMILES)	IC50 [3] [nM]	Ratio IC50 (Homo sapiens [1])	Ratio IC50 (Homo sapiens [2])	Ratio IC50 (Homo sapiens [4])	other results
COc1cccc(F)c1-c1cc2c(cn1)cnn2-c1cc(Cl)cc(N2CCN(C)CC2)n1	1.8	347	134	597	–
CNC(=O)N1CCN(c2cccc(-n3ncc4cnc(-c5c(F)cccc5OC)cc43)n2)CC1	11	311	32	30	–
COc1cccc(F)c1-c1cc2c(cn1)cnn2-c1ccc(N2CCN(C)CC2)cc1	89	112	112	112	–
COc1cccc(F)c1-c1cc2c(cn1)cnn2-c1ccc(N2CCOCC2)cc1	101	99	99	–	–
CN1CCN(c2ccc(-n3ncc4cnc(-c5ccccc5)cc43)cc2)CC1	826	12	12	–	–
COc1cccc(F)c1-c1cc2c(cn1)cnn2-c1cccc(N2CC3(CCCNC3)C2)n1	13	792	177	45	–
COc1cccc(F)c1-c1cc2c(cn1)cnn2-c1cccc(N2CCNCC2)n1	3.8	446	204	29	–
COc1cccc(F)c1-c1cc2c(cn1)cnn2-c1cccc(N2CCCCC2)n1	40	252	26	43	–
COc1cccc(F)c1-c1cc2c(cn1)cnn2-c1cccc(N2CCN(C)CC2)c1	408	25	25	–	–
COc1cccc(F)c1-c1cc2c(cnn2-c2cccc(N3CCN(C)CC3)n2)cc1C#N	2	1320	130	115	Papp [8]: < 14 ×10⁻⁶ cm/s; clearance [15]: 12 mL/min/kg; half-life [17]: 3.1 h; IC50 [11]: > 10000 nM; Vd [16]: 2.3 L/kg; CL free [18]: 19913 mL/min/kg
CNC1CCN(c2cccc(-n3ncc4cnc(-c5c(F)cccc5OC)cc43)n2)CC1	17	112	90	8.5	–
COC(=O)N1CCN(c2cccc(-n3ncc4cnc(-c5c(F)cccc5OC)cc43)n2)CC1	32	65	5	11	–
Cc1cccc(F)c1-c1cc2c(cnn2-c2ccc(N3CCN(C)CC3)cc2)cc1C#N	28	357	–	357	Papp [8]: < 8 ×10⁻⁶ cm/s; clearance [15]: 151 mL/min/kg; half-life [17]: 2.2 h; IC50 [11]: > 10000 nM; Vd [16]: 18 L/kg
COc1cccc(F)c1-c1cc2c(cn1)cnn2-c1cccc(N2CCOCC2)n1	34	92	18	12	–
COc1cccc(F)c1-c1cc2c(cn1)cnn2-c1cccc(N)n1	518	–	–	–	–
COc1cccc(F)c1-c1cc2c(cn1)cnn2-c1cccc(N2CC[C@H](N(C)C)C2)n1	1.2	3070	393	281	Papp [8]: 30 ×10⁻⁶ cm/s; clearance [15]: 4.8 mL/min/kg; half-life [17]: 1.2 h; IC50 [11]: > 10000 nM; Vd [16]: 0.3 L/kg
COc1cccc(-n2ncc3cnc(-c4c(F)cccc4OC)cc32)n1	103	97	21	5	–
COc1cccc(F)c1-c1cc2c(cn1)cnn2-c1cccc(N2CCCC2)n1	109	–	–	–	–
Cc1cccc(F)c1-c1cc2c(cn1)cnn2-c1ccc(N2CCN(C)CC2)cc1	121	83	83	83	–
CNC1CCc2c1ccc(F)c2-c1cc2c(cn1)cnn2-c1ccc(N2CCN(C)CC2)cc1 (racemic)	193	52	52	52	–
COc1cccc(F)c1-c1cc2c(cn1)cnn2-c1ccccc1	1050	10	10	–	–
CCOc1cccc(F)c1-c1cc2c(cn1)cnn2-c1ccc(N2CCN(C)CC2)cc1	557	18	18	18	–
COc1cccc(F)c1-c1cc2c(cn1)cnn2-c1cccc(N2CC(N)C2)n1	32	59	24	10	–
Cc1cccc(C)c1-c1cc2c(cn1)cnn2-c1ccc(N2CCN(C)CC2)cc1	284	35	35	35	–
COc1cccc(F)c1-c1cc2c(cn1)cnn2-c1cccc(N2CCN(C)CC2)n1	2.6	751	135	44	Papp [8]: 28 ×10⁻⁶ cm/s; clearance [15]: 9.4 mL/min/kg; fIC50 [9]: 0.6 µM; half-life [17]: 2.3 h; IC50 [11]: 8000 nM; Vd [16]: 1.1 L/kg; CL free [18]: 2171 mL/min/kg
COc1cccc(F)c1-c1cc2c(cn1)cnn2-c1cccc(N2CCCC2=O)n1	213	–	–	–	–

Further lines, with some results ahead:

IC50 [3] [nM]	Structure (SMILES)	Ratio IC50 (Homo sapiens [1])	Ratio IC50 (Homo sapiens [2])	Ratio IC50 (Homo sapiens [4])	other results
1.1	COc1cccc(F)c1-c1cc2c(cn1)cnn2-c1cccc(N2CC3CCC(C2)N3C)n1	8960	1450	61	bioavailability [5]: 67%; CL free [6]: 1197 mL/min/kg; Vd [7]: 2.3 L/kg; Papp [8]: 26 ×10⁻⁶ cm/s; fIC50 [9]: 0.3 µM; clearance [10]: 19 mL/min/kg; IC50 [11]: 4000 nM; half-life [12]: 2.1 h; Vdu [13]: 143 L/kg
1460	C[C@@H]1CN(c2cc(-n3ncc4ccc(-c5cnn6c5OCCC6)cc43)ccn2)C[C@H](C)N1C	7	7	–	MRT [14]: 2.6 h; clearance [15]: 8.7 mL/min/kg; Vd [16]: 1.4 L/kg
9.1	CN1CCN(c2cc(-c3n[nH]c4ccc(-c5cnn6c5CCC6)cc34)ccn2)CC1	205	1110	–	MRT [14]: 1 h; clearance [15]: 117 mL/min/kg; Vd [16]: 7.1 L/kg
15	CN1CCN(c2cc(-c3n[nH]c4cnc(-c5cnn6c5CCC6)cc34)ccn2)CC1	45	32	–	MRT [14]: 1.9 h; clearance [15]: 130 mL/min/kg; Vd [16]: 15 L/kg
6.7	COc1cccc(F)c1-c1cc2c(cn1)cnn2-c1ccnc(N2CCN(C)CC2)n1	1480	125	10	–
2200	COc1ccncc1-c1ccc2cnn(-c3ccnc(N4CCOCC4)c3)c2c1	4	4	–	clearance [15]: 31 mL/min/kg; MRT [19]: 1.2 h; Vd [16]: 2.1 L/kg
120	COc1ccncc1-c1cc2c(cn1)cnn2-c1ccc(N2CCN(C)CC2)cc1	83	83	4	–
60	COc1cccc(F)c1-c1cc2c(cn1)cnn2-c1ccnc(N2CCN(C)CC2)c1	167	61	167	–
410	Cc1ccccc1-c1cc2c(cn1)cnn2-c1ccc(N2CCN(C)CC2)cc1	24	24	–	–
1090	Cc1cccc(F)c1-c1cc2c(cn1)cnn2-c1cnn(C)c1	–	–	–	–
31	COc1cccc(F)c1-c1cc2c(cn1)cnn2-c1ccc(N2CCN(C)CC2)cn1	95	61	77	–
1470	Cc1cccc(F)c1-c1ccc2cnn(-c3ccc(N4CCN(C)CC4)cc3)c2c1	–	–	–	–
1.9	COc1cccc(F)c1-c1cc2c(cn1)cnn2-c1cccc(N2C[C@@H]3C[C@H]2CN3C)n1	5190	599	61	bioavailability [5]: > 100%; CL free [6]: 2962 mL/min/kg; Vd [7]: 0.5 L/kg; Papp [8]: 34 ×10⁻⁶ cm/s; fIC50 [9]: 1.1 µM; clearance [10]: 4.2 mL/min/kg; IC50 [11]: 4300 nM; half-life [12]: 1.8 h
